What is called IC50 is the concentration at which inhibition is half-maximal. The Ki is a measure of affinity in units of concentration, obtained from inhibition or displacement. The low end stands for higher affinity, the high end for lower affinity.

The record followed here is ChEMBL document CHEMBL4138055, “Determination and reduction of translocator protein (TSPO) ligand rs6971 discrimination” (Medchemcomm, 2017).

The test system of experiment [1] is HEK-293T. In words: Antiproliferative activity against HEK293T cells expressing human wild type TSPO after 48 hrs by BrdU incorporation assay. It counts as functional, cell-based. The procedure, abridged:
(§1)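 293T cells stably expressing human TSPO WT or A147T (lentiviral, puromycin-selected) seeded at 8.75 × 10³ cells/well on poly-L-lysine-coated plates, treated next day with vehicle or compound (1–100 μM) for 48 h. BrdU added for 4 h at 37 °C, incorporation detected by ELISA, absorbance read at 450 nm.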
On the technique in general: Incorporation of labelled thymidine or its analogues reports DNA synthesis.

Experiment [2] has as its system HEK-293T. The experiment can be described thus: Antiproliferative activity against HEK293T cells expressing human TSPO A147T mutant after 48 hrs by BrdU incorporation assay. The experiment is classed as functional, cell-based. The procedure, abridged:
as §1

Experiment [3] relates to HEK-293T. In words: Cytotoxicity against HEK293T cells expressing human TSPO A147T mutant assessed as decrease in cell viability after 48 hrs by CellTiter blue assay. It counts as functional, cell-based. Put shortly:
(§2)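 Stable TSPO WT or A147T 293T cells at 8.75 × 10³ cells/well on poly-L-lysine-coated plates, exposed next day to vehicle or compound (1–100 μM) for 48 h. CellTiter Blue (resazurin to resorufin) added for 4 h at 37 °C, fluorescence read at Ex560/Em590 nm.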
Background: Alamar Blue is a resazurin reagent that responds to reducing activity.

In experiment [4] the test system is HEK-293T. In words: Cytotoxicity against HEK293T cells expressing human wild type TSPO assessed as decrease in cell viability after 48 hrs by CellTiter blue assay. It counts as functional, cell-based. The procedure, abridged: as §2
The target of experiment [5] is T1, Translocator protein (Homo sapiens, UniProt P30536). The experiment can be described thus: Displacement of [3H]PK11195 from human wild type TSPO expressed in HEK293T cell membranes after 90 mins by scintillation counting method. In general terms: Displacement assays read how much labelled ligand stays bound in the presence of the test substance.
The next experiment is filed under the species Homo sapiens. The experiment can be described thus: Selectivity ratio of Ki for human TSPO A147T mutant to Ki for human wild type TSPO.
Experiment [6] in a line: Selectivity ratio of IC50 for HEK293T cells expressing human TSPO A147T mutant assessed as decrease in cell proliferation to IC50 for HEK293T cells expressing human wild type TSPO assessed as decrease in cell proliferation. The experiment is classed as functional.
The nature of experiment [7]: Selectivity ratio of IC50 for HEK293T cells expressing human TSPO A147T mutant assessed as decrease in cell viability to IC50 for HEK293T cells expressing human wild type TSPO assessed as decrease in cell viability. It counts as functional.
Experiment [8] has as its target T1, Translocator protein. In words: Ratio of Ki for displacement of [3H]PK11195 from human brain TSPO isolated from low affinity binder patient to Ki for [3H]PK11195 from human brain TSPO isolated from high affinity binder patient.

Molecules are shown by their SMILES.

T1 sequence (P30536 whole entry): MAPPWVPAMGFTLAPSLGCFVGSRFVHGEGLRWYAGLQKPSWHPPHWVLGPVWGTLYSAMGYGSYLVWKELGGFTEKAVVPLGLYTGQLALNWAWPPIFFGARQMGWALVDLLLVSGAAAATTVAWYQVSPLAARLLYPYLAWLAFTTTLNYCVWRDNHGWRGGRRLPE

With `CCN(CC)C(=O)Cc1c(-c2ccc(OC)cc2)nn2c(C)cc(C)nc12`, the IC50 in the experiment on HEK-293T [1], in the experiment on HEK-293T [2], in the experiment on HEK-293T [3] and in the experiment with HEK-293T [4] was above 100 µM each time.

`CCN(CC)C(=O)Cn1c2ccccc2c2ccccc21`: at Translocator protein [5], the affinity, expressed as Ki, was 30.1 nM. Moreover, in the experiment listed under Homo sapiens, the Ratio Ki stood at 5.9.

At Translocator protein [5], `CCN(Cc1ccccc1)C(=O)Cn1c2ccccc2c2cc(Br)ccc21` displayed a Ki of 54.3 nM.

Compound `CCN(CC)C(=O)Cn1c2ccccc2c2cc(-c3ccc(OC)cc3)ccc21` had a Ki at Translocator protein [5] of 28.9 nM. The Ratio Ki in the experiment listed under Homo sapiens was 3.2.

In the case of `CCN(Cc1ccccc1)C(=O)Cn1c2ccccc2c2ccccc21`, the IC50 with HEK-293T [1], in the experiment with HEK-293T [2], with HEK-293T [3] and with HEK-293T [4] was above 100 µM each time. Moreover, affinity at Translocator protein [5] was put at a Ki of 91.6 nM. In addition, the Ratio Ki in the experiment listed under Homo sapiens worked out at 5.

In the case of `CCC(C)N(C)C(=O)c1cc2ccccc2c(-c2ccccc2Cl)n1` (centres undefined) [PK-11195], the IC50 in the experiment on HEK-293T [1] was above 100 µM; with HEK-293T [2] it was above 100 µM; with HEK-293T [3] it was 69.2 µM; with HEK-293T [4], 67.4 µM.

Regarding `CCN(CC)C(=O)Cn1c2ccccc2c2cc(Br)ccc21`, the affinity at Translocator protein [5], expressed as Ki, was 31.5 nM. In addition, the Ratio Ki in the experiment listed under Homo sapiens stood at 5.1.

Take `CCN(CC)C(=O)Cn1c2ccccc2c2cc(-c3ccccc3)ccc21`: the “Ratio IC50” value is recorded as 0.9 in [6] and 1 in [7]. Moreover, the IC50 was found to be 50.5 µM in the experiment on HEK-293T [1], 47.1 µM in the experiment with HEK-293T [2], 22.9 µM in the experiment on HEK-293T [3] and 23.7 µM in the experiment on HEK-293T [4]. In addition, the Ki at Translocator protein [5] came out at 31.6 nM. The Ratio Ki in the experiment listed under Homo sapiens is 5.1.

The compound `CCN(CC)C(=O)Cn1c2ccccc2c2cc(-c3ccccc3OC)ccc21` yielded a Ki on Translocator protein [5] of 25.4 nM. Besides, in the experiment filed under Homo sapiens, the Ratio Ki turned out to be 5.4.

With `CCN(Cc1ccccc1)C(=O)Cn1c(=O)n(C)c2cnc(-c3ccccc3)nc21`, the Ratio Ki on Translocator protein [8] stood at 12.6; in the experiment filed under Homo sapiens, 4.9. The IC50 in the experiment on HEK-293T [1] was above 100 µM; in the experiment with HEK-293T [2], above 100 µM; in the experiment with HEK-293T [3] it was 26.2 µM; in the experiment with HEK-293T [4], 29.5 µM. Further, at Translocator protein [5], the Ki amounted to 6.4 nM. For the same compound, the “Ratio IC50” value in [7] was determined as 0.9.
